Data as given in ChEMBL document CHEMBL4251600, “Bioactive products from singlet oxygen photooxygenation of cannabinoids” (Eur J Med Chem, 2018).
Converted amounts (≈) assume the structure as drawn. The source made the active and inactive calls. The rule behind the calls is not given here.

Key:
Plasmodium falciparum [1] = experiment: Antiplasmodial activity against chloroquine-sensitive Plasmodium falciparum D6 infected in red blood cells incubated for 72 hrs by parasite LDH release based colorimetric assay; assay type: functional, organism-based; details: D6, 72 h
Staphylococcus aureus [2] = experiment: Antimicrobial activity against methicillin-resistant Staphylococcus aureus by modified CLSI based method; assay type: functional, organism-based
Nakaseomyces glabratus = experiment: Antifungal activity against Candida glabrata by modified CLSI based method; assay type: functional, organism-based
Cryptococcus neoformans = experiment: Antifungal activity against Cryptococcus neoformans by alamar blue assay; assay type: functional, organism-based; details: for IC50: read-out: IC50
Staphylococcus aureus [3] = experiment: Antimicrobial activity against Staphylococcus aureus by modified CLSI based method; assay type: functional, organism-based; details: for IC50: read-out: IC50
Pichia kudriavzevii = experiment: Antifungal activity against Candida krusei by modified CLSI based method; assay type: functional, organism-based
Plasmodium falciparum [4] = experiment: Antiplasmodial activity against chloroquine-resistant Plasmodium falciparum W2 infected in red blood cells incubated for 72 hrs by parasite LDH release based colorimetric assay; assay type: functional, organism-based; details: W2, 72 h
Leishmania donovani = experiment: Antileishmanial activity against Leishmania donovani promastigotes incubated for 48 hrs by alamar blue assay; assay type: functional, organism-based; details: Leishmania donovani, 48 h; for IC50: read-out: IC50; for IC90: read-out: IC90
Cannabinoid receptor 2 [5] = target: T1, Cannabinoid receptor 2 (Homo sapiens, UniProt P34972); experiment: Agonist activity at recombinant human full length CB2 receptor expressed in HEK293 cell membranes at 100 uM after 2 hrs by [35S]GTP-gammaS binding assay relative to CP-55,940; assay type: functional
T1 sequence (P34972 whole entry): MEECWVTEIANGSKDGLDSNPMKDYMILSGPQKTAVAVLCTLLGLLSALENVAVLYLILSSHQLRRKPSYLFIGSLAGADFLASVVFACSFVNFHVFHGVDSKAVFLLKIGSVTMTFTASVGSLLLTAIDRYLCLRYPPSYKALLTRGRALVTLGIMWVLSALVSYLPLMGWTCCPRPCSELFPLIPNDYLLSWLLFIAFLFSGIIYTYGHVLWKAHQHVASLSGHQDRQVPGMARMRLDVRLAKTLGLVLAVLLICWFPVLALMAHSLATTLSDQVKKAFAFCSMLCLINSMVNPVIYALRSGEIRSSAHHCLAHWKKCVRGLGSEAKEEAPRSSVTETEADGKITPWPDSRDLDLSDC

Cannabinoid receptor 1 [6] = target: T2, Cannabinoid receptor 1 (Homo sapiens, UniProt P21554); experiment: Agonist activity at recombinant human full length CB1 receptor expressed in HEK293 cell membranes at 100 uM after 2 hrs by [35S]GTP-gammaS binding assay relative to CP-55,940; assay type: functional
T2 sequence (P21554 whole entry): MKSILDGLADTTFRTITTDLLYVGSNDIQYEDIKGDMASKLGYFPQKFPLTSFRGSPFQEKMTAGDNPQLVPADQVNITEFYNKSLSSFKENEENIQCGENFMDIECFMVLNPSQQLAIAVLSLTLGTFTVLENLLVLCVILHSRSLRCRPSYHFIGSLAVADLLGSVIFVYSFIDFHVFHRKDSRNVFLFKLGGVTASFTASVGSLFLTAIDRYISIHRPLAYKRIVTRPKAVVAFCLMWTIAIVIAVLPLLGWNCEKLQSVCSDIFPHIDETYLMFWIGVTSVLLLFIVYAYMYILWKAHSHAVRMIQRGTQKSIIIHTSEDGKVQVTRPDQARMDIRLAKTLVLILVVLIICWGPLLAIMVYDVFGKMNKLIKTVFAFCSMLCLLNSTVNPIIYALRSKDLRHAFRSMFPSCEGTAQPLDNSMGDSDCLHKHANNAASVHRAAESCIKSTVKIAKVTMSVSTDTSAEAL

Cannabinoid receptor 2 [7] = target: T1, Cannabinoid receptor 2; experiment: Agonist activity at recombinant human full length CB2 receptor expressed in HEK293 cell membranes after 2 hrs by [35S]GTP-gammaS binding assay; assay type: functional
How it was run: (§1)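 Membranes (20 µg/well) from HEK293 cells stably transfected with human CB1 or CB2 cDNA were incubated with test compound and 0.5 nM [35S]-GTP-γS. Buffer: 50 mM Tris-HCl, 0.2 mM EGTA, 9 mM MgCl2, 150 mM NaCl, 50 µM GDP, 1.4 mg/ml BSA. Incubation ran 2 h at 30°C and was stopped by vacuum filtration through GF/B filters with cold Tris-HCl. Nonspecific binding was taken with 40 µM GTP-γS.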

Cannabinoid receptor 1 [8] = target: T2, Cannabinoid receptor 1; experiment: Displacement of [3H]CP-55,940 from recombinant human full length CB1 receptor expressed in HEK293 cell membranes after 90 mins by topcount method
Cannabinoid receptor 2 [9] = target: T1, Cannabinoid receptor 2; experiment: Displacement of [3H]CP-55,940 from recombinant human full length CB2 receptor expressed in HEK293 cell membranes after 90 mins by topcount method
Cannabinoid receptor 1 [10] = target: T2, Cannabinoid receptor 1; experiment: Agonist activity at recombinant human full length CB1 receptor expressed in HEK293 cell membranes after 2 hrs by [35S]GTP-gammaS binding assay; assay type: functional; how it was run: as §1
BT-549 = experiment: Anticancer activity against human BT549 cells assessed as cell growth inhibition incubated for 48 hrs by neutral red dye based assay; assay type: functional; details: BT-549, 48 h
SK-OV-3 = experiment: Anticancer activity against human SKOV3 cells assessed as cell growth inhibition incubated for 48 hrs by neutral red dye based assay; assay type: functional; details: SK-OV-3, 48 h
KB = experiment: Anticancer activity against human KB cells assessed as cell growth inhibition incubated for 48 hrs by neutral red dye based assay; assay type: functional
Vero = experiment: Cytotoxicity against African green monkey Vero cells assessed as cell growth inhibition incubated for 48 hrs by neutral red dye based assay; details: Chlorocebus sabaeus
LLC-PK1 = experiment: Cytotoxicity against pig LLC-PK1 cells assessed as cell growth inhibition incubated for 48 hrs by neutral red dye based assay; set-up: species or system Sus scrofa; details: Sus scrofa, LLC-PK1, 48 h; read-out: IC50
[11] = Cryptococcus neoformans, read-out: MIC
[12] = Staphylococcus aureus, read-out: IC50

SMILES: C=C1C[C@H]2c3c(O)cc(CCCCC)cc3OC(C)(C)[C@@H]2C[C@H]1O
- IC50 (Plasmodium falciparum [1]): 2.4 µg/mL (≈ 7.26 µM)
- IC50 (Staphylococcus aureus [2]): Not Active
- MIC (Staphylococcus aureus [2]): inactive
- IC50 (Nakaseomyces glabratus): Not Active
- MIC (Nakaseomyces glabratus): inactive
- MIC (Cryptococcus neoformans): inactive
- IC50 (Cryptococcus neoformans; Cryptococcus neoformans): 8.34 µg/mL (≈ 25.2 µM)
- MIC (Staphylococcus aureus [3]): inactive
- IC50 (Staphylococcus aureus [3]; Staphylococcus aureus): 10.7 µg/mL (≈ 32.4 µM)
- IC50 (Pichia kudriavzevii): Not Active
- MIC (Pichia kudriavzevii): inactive
- IC50 (Plasmodium falciparum [4]): 1.7 µg/mL (≈ 5.14 µM)

SMILES: CCCCCc1cc2c(c(OS(=O)(=O)c3ccc(C)cc3)c1)C1=C(CC[C@](C)(O)[C@H]1OCC)C(C)(C)O2
- IC50 (Plasmodium falciparum [1]): 2.2 µg/mL (≈ 4.16 µM)
- IC50 (Leishmania donovani): 4.5 µg/mL (≈ 8.51 µM)
- IC90 (Leishmania donovani): 22 µg/mL (≈ 41.6 µM)
- IC50 (Plasmodium falciparum [4]): 1.8 µg/mL (≈ 3.4 µM)

SMILES: C[C@@H]1[C@H](O)[C@@H](C)/C=C/C=C/C=C/C=C/C=C/C=C/C=C/[C@H](O[C@@H]2O[C@H](C)[C@@H](O)[C@H](N)[C@@H]2O)C[C@@H]2O[C@](O)(C[C@@H](O)C[C@@H](O)[C@H](O)CC[C@@H](O)C[C@@H](O)CC(=O)O[C@H]1C)C[C@H](O)[C@H]2C(=O)O [AMPHOTERICIN B]
- IC50 (Cryptococcus neoformans; Cryptococcus neoformans): 1.36 µg/mL (≈ 1.47 µM)
- MIC (Cryptococcus neoformans; [11]): 2.5 µg/mL (≈ 2.71 µM)
- IC50 (Leishmania donovani): 0.16 µg/mL (≈ 0.173 µM)
- IC90 (Leishmania donovani): 0.33 µg/mL (≈ 0.357 µM)

SMILES: CCCCCc1cc(OC(C)=O)c2c(c1)OC(C)(C)C1=C2C(O)C(C)(O)CC1 (centres undefined)
- IC50 (Plasmodium falciparum [1]): 4.5 µg/mL (≈ 11.6 µM)
- IC50 (Plasmodium falciparum [4]): 3.2 µg/mL (≈ 8.24 µM)

SMILES: CCCCCc1cc2c(c(OS(=O)(=O)c3ccc(C)cc3)c1)[C@@H]1CC(C)(OO)C=C[C@H]1C(C)(C)O2 (some centres undefined)
- Emax (Cannabinoid receptor 2 [5]): 90%
- Emax (Cannabinoid receptor 1 [6]): 20%
- IC50 (Cannabinoid receptor 2 [7]): 1750 nM
- Ki (Cannabinoid receptor 2 [7]): 876 nM
- IC50 (Cannabinoid receptor 1 [8]): 275 nM
- Ki (Cannabinoid receptor 1 [8]): 137 nM
- IC50 (Cannabinoid receptor 2 [9]): 421 nM
- Ki (Cannabinoid receptor 2 [9]): 211 nM
- IC50 (Cannabinoid receptor 1 [10]): 97 nM
- Ki (Cannabinoid receptor 1 [10]): 48 nM

SMILES: CCCCCc1cc(O)c2c(c1)OC(C)(C)C1=C2C(OC(C)=O)C(C)(OC)CC1 (centres undefined)
- IC50 (Plasmodium falciparum [1]): 3.3 µg/mL (≈ 8.2 µM)
- IC50 (Cannabinoid receptor 1 [8]): 2800 nM
- Ki (Cannabinoid receptor 1 [8]): 1400 nM
- IC50 (Cannabinoid receptor 2 [9]): 1980 nM
- Ki (Cannabinoid receptor 2 [9]): 990 nM
- IC50 (Plasmodium falciparum [4]): 3 µg/mL (≈ 7.45 µM)

SMILES: C=C1C[C@H]2C3=C(OC(C)(C)[C@@H]2CC1OO)C(=O)C(CCCCC)=CC3=O (stereo in doubt; 25)
- MIC (Nakaseomyces glabratus): inactive
- MIC (Pichia kudriavzevii): inactive

SMILES: CCCCCc1cc2c(c(OS(=O)(=O)c3ccc(C)cc3)c1)[C@@H]1[C@H](O)C(C)=CC[C@H]1C(C)(C)O2
- IC50 (Cannabinoid receptor 1 [8]): 1280 nM
- Ki (Cannabinoid receptor 1 [8]): 642 nM
- IC50 (Cannabinoid receptor 2 [9]): 1110 nM
- Ki (Cannabinoid receptor 2 [9]): 552 nM

SMILES: C=C1C[C@H]2c3c(cc(CCCCC)cc3OS(=O)(=O)c3ccc(C)cc3)OC(C)(C)[C@@H]2CC1OO (some centres undefined)
- IC50 (Cannabinoid receptor 1 [8]): 5700 nM
- Ki (Cannabinoid receptor 1 [8]): 2850 nM
- IC50 (Cannabinoid receptor 2 [9]): 2060 nM
- Ki (Cannabinoid receptor 2 [9]): 1030 nM

SMILES: CCCCCc1cc(O)c2c(c1)OC(C)(C)C1=C2C(OCC)C(C)(O)CC1 (centres undefined)
- IC50 (Plasmodium falciparum [1]): 3.6 µg/mL (≈ 9.61 µM)
- MIC (Staphylococcus aureus [2]): inactive
- IC50 (Staphylococcus aureus [2]; [12]): 17.1 µg/mL (≈ 45.6 µM)
- IC50 (Nakaseomyces glabratus): Not Active
- MIC (Nakaseomyces glabratus): inactive
- MIC (Cryptococcus neoformans): inactive
- IC50 (Cryptococcus neoformans; Cryptococcus neoformans): 4.57 µg/mL (≈ 12.2 µM)
- MIC (Staphylococcus aureus [3]): inactive
- IC50 (Staphylococcus aureus [3]; Staphylococcus aureus): 4.86 µg/mL (≈ 13 µM)
- IC50 (Leishmania donovani): 3 µg/mL (≈ 8.01 µM)
- IC90 (Leishmania donovani): 6 µg/mL (≈ 16 µM)
- IC50 (Pichia kudriavzevii): Not Active
- MIC (Pichia kudriavzevii): inactive
- IC50 (Plasmodium falciparum [4]): 3.7 µg/mL (≈ 9.88 µM)

SMILES: CCCCCC1=CC(=O)C2=C(OC(C)(C)[C@@H]3CC[C@](C)(OCC)C=C23)C1=O
- IC50 (BT-549): 4.2 µg/mL (≈ 11.3 µM)
- IC50 (SK-OV-3): 4.35 µg/mL (≈ 11.7 µM)
- IC50 (Plasmodium falciparum [1]): 0.16 µg/mL (≈ 0.43 µM)
- IC50 (KB): 5.25 µg/mL (≈ 14.1 µM)
- MIC (Staphylococcus aureus [2]; Staphylococcus aureus): 2.5 µg/mL (≈ 6.71 µM)
- IC50 (Staphylococcus aureus [2]; [12]): 1.36 µg/mL (≈ 3.65 µM)
- IC50 (Nakaseomyces glabratus): Not Active
- MIC (Nakaseomyces glabratus): inactive
- IC50 (Cryptococcus neoformans; Cryptococcus neoformans): 0.7 µg/mL (≈ 1.88 µM)
- MIC (Cryptococcus neoformans; [11]): 2.5 µg/mL (≈ 6.71 µM)
- IC50 (Cannabinoid receptor 1 [8]): 1840 nM
- Ki (Cannabinoid receptor 1 [8]): 919 nM
- IC50 (Cannabinoid receptor 2 [9]): 4070 nM
- Ki (Cannabinoid receptor 2 [9]): 2030 nM
- IC50 (Staphylococcus aureus [3]; Staphylococcus aureus): 1.35 µg/mL (≈ 3.62 µM)
- MIC (Staphylococcus aureus [3]; Staphylococcus aureus, read-out: MIC): 2.5 µg/mL (≈ 6.71 µM)
- IC50 (Leishmania donovani): 0.06 µg/mL (≈ 0.161 µM)
- IC90 (Leishmania donovani): 0.13 µg/mL (≈ 0.349 µM)
- IC50 (Vero): 4.1 µg/mL (≈ 11 µM)
- IC50 (Pichia kudriavzevii): Not Active
- MIC (Pichia kudriavzevii): inactive
- IC50 (LLC-PK1): 2.25 µg/mL (≈ 6.04 µM)
- IC50 (Plasmodium falciparum [4]): 0.2 µg/mL (≈ 0.537 µM)

SMILES: C=C1C[C@H]2C3=C(OC(C)(C)[C@@H]2CC1OO)C(=O)C(CCCCC)=CC3=O (stereo in doubt; 26)
- MIC (Staphylococcus aureus [2]): inactive
- MIC (Nakaseomyces glabratus): inactive
- MIC (Pichia kudriavzevii): inactive

SMILES: C[C@@H]1CC[C@H]2[C@@H](C)C(=O)O[C@@H]3O[C@@]4(C)CC[C@@H]1[C@]32OO4 [ARTEMISININ]
- IC50 (Plasmodium falciparum [4]): 0.014 µg/mL (≈ 0.0496 µM)
